Laboratory results published in ChEMBL document CHEMBL4619737, “Influence of side-chain changes on histone deacetylase inhibitory and cytotoxicity activities of curcuminoid derivatives” (Bioorg Med Chem Lett, 2020).
Values after ≈ are worked out from the molar mass of the structure shown. Active and inactive are the calls of the source. The calls are words filed in the database; no cut-off is given here.

Assays:
Histone deacetylase = test: Inhibition of HDAC in human HeLa cell nuclear extract using fluor-de-lys as substrate by spectrofluorometric analysis; format: cell-free
Vero [1] = test: Cytotoxicity against African green monkey Vero cells assessed as reduction in cell viability incubated for 72 hrs by MTT assay; format: cell-based; details: Chlorocebus sabaeus
Vero [2] = test: Cytotoxicity against African green monkey Vero cells assessed as reduction in cell viability incubated for 48 hrs by MTT assay; format: cell-based; details: Chlorocebus sabaeus
Vero [3] = test: Cytotoxicity against African green monkey Vero cells assessed as reduction in cell viability incubated for 24 hrs by MTT assay; format: cell-based; details: Chlorocebus sabaeus
HeLa [4] = test: Antiproliferative activity against human HeLa cells incubated for 24 hrs by MTT assay; format: functional, cell-based
HeLa [5] = test: Antiproliferative activity against human HeLa cells incubated for 48 hrs by MTT assay; format: functional, cell-based
HeLa [6] = test: Antiproliferative activity against human HeLa cells incubated for 72 hrs by MTT assay; format: functional, cell-based
HCT-116 [7] = test: Antiproliferative activity against human HCT116 cells incubated for 24 hrs by MTT assay; format: functional, cell-based; details: HCT-116, 24 h
HCT-116 [8] = test: Antiproliferative activity against human HCT116 cells incubated for 48 hrs by MTT assay; format: functional, cell-based; details: HCT-116, 48 h
HCT-116 [9] = test: Antiproliferative activity against human HCT116 cells incubated for 72 hrs by MTT assay; format: functional, cell-based; details: HCT-116, 72 h
MCF7 [10] = test: Antiproliferative activity against human MCF7 cells incubated for 24 hrs by MTT assay; format: functional, cell-based; details: MCF7, 24 h
MCF7 [11] = test: Antiproliferative activity against human MCF7 cells incubated for 48 hrs by MTT assay; format: functional, cell-based; details: MCF7, 48 h
MCF7 [12] = test: Antiproliferative activity against human MCF7 cells incubated for 72 hrs by MTT assay; format: functional, cell-based; details: MCF7, 72 h
Histone deacetylase 1 = Histone deacetylase 1 (Homo sapiens, UniProt Q13547); test: Inhibition of HDAC1 (unknown origin)
Histone deacetylase 2 = Histone deacetylase 2 (Homo sapiens, UniProt Q92769); test: Inhibition of HDAC2 (unknown origin)
Histone deacetylase 8 = molecular target: T1, Histone deacetylase 8 (Homo sapiens, UniProt Q9BY41); test: Inhibition of HDAC8 (unknown origin)
T1 sequence (Q9BY41 whole entry): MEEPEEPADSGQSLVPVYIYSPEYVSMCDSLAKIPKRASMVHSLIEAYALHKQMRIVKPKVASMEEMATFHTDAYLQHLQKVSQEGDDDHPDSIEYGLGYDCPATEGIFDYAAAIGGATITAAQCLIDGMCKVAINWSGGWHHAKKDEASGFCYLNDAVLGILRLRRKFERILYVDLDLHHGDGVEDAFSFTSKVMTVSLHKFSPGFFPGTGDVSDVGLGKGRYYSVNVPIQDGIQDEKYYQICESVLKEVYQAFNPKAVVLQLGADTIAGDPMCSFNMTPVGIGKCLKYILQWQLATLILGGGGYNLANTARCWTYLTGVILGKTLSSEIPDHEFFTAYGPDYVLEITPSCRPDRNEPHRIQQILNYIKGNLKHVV

[13] = molecular target: Histone deacetylase (Homo sapiens) (UniProt Q13547+O15379+Q9UBN7+Q92769+Q9UQL6+Q8WUI4+Q9BY41+Q96DB2+P56524+Q9UKV0+Q969S8); test: Inhibition of HDAC in human HCT116 cells assessed as accumulation of acetylated histone H3 levels at 40 ug/ml incubated for 24 hrs by Western blot analysis; format: cell-based; details: HCT-116
In short: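 HCT116 cells exposed for 24 h to compound at 10–60 μg/mL, with a 1:1 (v/v) absolute ethanol/DMSO vehicle control. Cells were harvested, and extracted proteins were separated by SDS-PAGE. Acetylated H3 was detected by immunoblotting with ERK1/2 as the loading control. Band intensities were quantified by densitometry and expressed as fold relative to the internal control.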

Sequence of Histone deacetylase 1 (Q13547 whole entry): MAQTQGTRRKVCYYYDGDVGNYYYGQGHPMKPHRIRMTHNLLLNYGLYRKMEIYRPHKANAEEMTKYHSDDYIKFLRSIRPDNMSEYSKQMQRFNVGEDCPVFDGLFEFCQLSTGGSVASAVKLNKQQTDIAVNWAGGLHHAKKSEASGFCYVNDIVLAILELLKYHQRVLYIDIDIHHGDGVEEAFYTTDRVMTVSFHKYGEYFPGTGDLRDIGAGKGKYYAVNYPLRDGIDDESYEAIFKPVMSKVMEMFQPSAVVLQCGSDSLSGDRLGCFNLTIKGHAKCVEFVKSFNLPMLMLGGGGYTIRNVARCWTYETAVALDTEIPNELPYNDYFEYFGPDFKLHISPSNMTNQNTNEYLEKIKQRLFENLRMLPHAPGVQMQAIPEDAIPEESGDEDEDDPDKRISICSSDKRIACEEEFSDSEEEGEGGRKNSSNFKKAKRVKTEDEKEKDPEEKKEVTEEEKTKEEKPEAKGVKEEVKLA
Sequence of Histone deacetylase 2 (Q92769 whole entry): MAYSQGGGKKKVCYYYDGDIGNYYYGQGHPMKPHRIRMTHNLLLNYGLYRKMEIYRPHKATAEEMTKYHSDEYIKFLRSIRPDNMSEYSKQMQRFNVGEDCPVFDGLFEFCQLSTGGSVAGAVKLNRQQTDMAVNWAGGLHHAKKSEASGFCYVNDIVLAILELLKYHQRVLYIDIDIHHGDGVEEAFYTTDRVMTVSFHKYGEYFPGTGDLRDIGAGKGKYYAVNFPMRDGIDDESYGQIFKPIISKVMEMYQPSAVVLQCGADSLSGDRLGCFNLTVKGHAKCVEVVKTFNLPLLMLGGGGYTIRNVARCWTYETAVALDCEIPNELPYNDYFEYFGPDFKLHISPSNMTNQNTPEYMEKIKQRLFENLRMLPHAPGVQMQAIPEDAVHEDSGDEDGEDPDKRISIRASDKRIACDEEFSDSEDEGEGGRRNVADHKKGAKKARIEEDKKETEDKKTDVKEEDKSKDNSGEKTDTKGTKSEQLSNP

| Structure (SMILES) | IC50 (Histone deacetylase) [µM] | IC50 (HeLa [4]) [µg/mL] | IC50 (HeLa [5]) [µg/mL] | IC50 (HeLa [6]) [µg/mL] | IC50 (HCT-116 [7]) [µg/mL] | IC50 (HCT-116 [8]) [µg/mL] | IC50 (HCT-116 [9]) [µg/mL] | IC50 (MCF7 [10]) [µg/mL] | IC50 (MCF7 [11]) [µg/mL] | IC50 (MCF7 [12]) [µg/mL] | Ki (Histone deacetylase 1) [µM] | Ki (Histone deacetylase 2) [µM] | Ki (Histone deacetylase 8) [µM] | inhibition [13] | IC50 (Vero [1]) [µg/mL] | IC50 (Vero [2]) [µg/mL] | IC50 (Vero [3]) [µg/mL] |
| --- | --- | --- | --- | --- | --- | --- | --- | --- | --- | --- | --- | --- | --- | --- | --- | --- | --- |
| COc1cc(CNC(=O)CCCCC(O)CC(C)C)ccc1O (centres undefined) | 72 | – | – | – | – | – | – | – | – | – | – | – | – | – | – | – | – |
| CCC(C)Oc1ccc(/C=C/C(=O)/C=C(O)/C=C/c2ccc(OC(C)CC)c(OC)c2)cc1OC (centres undefined) | – | > 100 | 17.5 (≈ 36.4 µM) | 10.2 (≈ 21.2 µM) | 28.7 (≈ 59.7 µM) | 10.8 (≈ 22.5 µM) | 7.89 (≈ 16.4 µM) | > 100 | 42.1 (≈ 87.6 µM) | 13.9 (≈ 28.9 µM) | 20.7 | 7.47 | 10.2 | – | > 100 | > 100 | > 100 |
| COc1cc(/C=C/C(=O)/C=C(O)/C=C/c2ccc(OC(C)C(N)=O)c(OC)c2)ccc1OC(C)C(N)=O (centres undefined) | – | 32.3 (≈ 63.3 µM) | 25.8 (≈ 50.5 µM) | 19.6 (≈ 38.3 µM) | 27.9 (≈ 54.7 µM) | 23.7 (≈ 46.4 µM) | 14.6 (≈ 28.6 µM) | 51.4 (≈ 101 µM) | 38.3 (≈ 75.1 µM) | 30.7 (≈ 60.2 µM) | 0.936 | 0.55 | 0.88 | Active | 18.7 (≈ 36.5 µM) | 25.6 (≈ 50.1 µM) | > 100 |

More lines, main results first:

| IC50 (Histone deacetylase) [µM] | IC50 (HeLa [4]) [µg/mL] | IC50 (HeLa [5]) [µg/mL] | IC50 (HeLa [6]) [µg/mL] | IC50 (HCT-116 [7]) [µg/mL] | IC50 (HCT-116 [8]) [µg/mL] | IC50 (HCT-116 [9]) [µg/mL] | IC50 (MCF7 [10]) [µg/mL] | IC50 (MCF7 [11]) [µg/mL] | IC50 (MCF7 [12]) [µg/mL] | Ki (Histone deacetylase 1) [µM] | Ki (Histone deacetylase 2) [µM] | Ki (Histone deacetylase 8) [µM] | inhibition [13] | Structure (SMILES) | IC50 (Vero [1]) [µg/mL] | IC50 (Vero [2]) [µg/mL] | IC50 (Vero [3]) [µg/mL] |
| --- | --- | --- | --- | --- | --- | --- | --- | --- | --- | --- | --- | --- | --- | --- | --- | --- | --- |
| – | 5.39 (≈ 14.6 µM) | 3.57 (≈ 9.69 µM) | 3.56 (≈ 9.66 µM) | 3.83 (≈ 10.4 µM) | 2.67 (≈ 7.25 µM) | 2.4 (≈ 6.51 µM) | 2.94 (≈ 7.98 µM) | 2.08 (≈ 5.65 µM) | 2.03 (≈ 5.51 µM) | – | – | – | – | COc1cc(/C=C/C(=O)CC(=O)/C=C/c2ccc(O)c(OC)c2)ccc1O [CURCUMIN] | 11 (≈ 29.8 µM) | 17.9 (≈ 48.5 µM) | 25 (≈ 67.9 µM) |
| – | > 100 | > 100 | > 100 | > 100 | > 100 | > 100 | > 100 | > 100 | > 100 | 1.96 | 3.99 | 14.2 | – | COc1cc(/C=C/C(=O)/C=C(O)/C=C/c2ccc(OCC(=O)O)c(OC)c2)ccc1OCC(=O)O | > 100 | > 100 | > 100 |
| – | 55.2 (≈ 140 µM) | 14 (≈ 35.6 µM) | 9.33 (≈ 23.7 µM) | 43.6 (≈ 111 µM) | 8.53 (≈ 21.6 µM) | 7.33 (≈ 18.6 µM) | > 100 | 46.3 (≈ 117 µM) | 18.1 (≈ 45.8 µM) | 2.5 | 1.06 | 3.6 | – | CCC(C)Oc1ccc(/C=C/C(O)=C/C(=O)/C=C/c2ccc(O)c(OC)c2)cc1 (centres undefined) | > 100 | > 100 | > 100 |
